Data from ChEMBL document CHEMBL3351583, “Two-pronged attack: dual inhibition of Plasmodium falciparum M1 and M17 metalloaminopeptidases by a novel series of hydroxamic acid-based inhibitors” (J Med Chem, 2014).

Experiments:
Aminopeptidase N = target: T1, Aminopeptidase N (Plasmodium falciparum FcB1/Columbia, UniProt O96935); assay: Inhibition of Plasmodium falciparum M1 incubated for 10 mins before H-Leu-NHMec substrate addition by fluorescence assay
T1 sequence (O96935 whole entry): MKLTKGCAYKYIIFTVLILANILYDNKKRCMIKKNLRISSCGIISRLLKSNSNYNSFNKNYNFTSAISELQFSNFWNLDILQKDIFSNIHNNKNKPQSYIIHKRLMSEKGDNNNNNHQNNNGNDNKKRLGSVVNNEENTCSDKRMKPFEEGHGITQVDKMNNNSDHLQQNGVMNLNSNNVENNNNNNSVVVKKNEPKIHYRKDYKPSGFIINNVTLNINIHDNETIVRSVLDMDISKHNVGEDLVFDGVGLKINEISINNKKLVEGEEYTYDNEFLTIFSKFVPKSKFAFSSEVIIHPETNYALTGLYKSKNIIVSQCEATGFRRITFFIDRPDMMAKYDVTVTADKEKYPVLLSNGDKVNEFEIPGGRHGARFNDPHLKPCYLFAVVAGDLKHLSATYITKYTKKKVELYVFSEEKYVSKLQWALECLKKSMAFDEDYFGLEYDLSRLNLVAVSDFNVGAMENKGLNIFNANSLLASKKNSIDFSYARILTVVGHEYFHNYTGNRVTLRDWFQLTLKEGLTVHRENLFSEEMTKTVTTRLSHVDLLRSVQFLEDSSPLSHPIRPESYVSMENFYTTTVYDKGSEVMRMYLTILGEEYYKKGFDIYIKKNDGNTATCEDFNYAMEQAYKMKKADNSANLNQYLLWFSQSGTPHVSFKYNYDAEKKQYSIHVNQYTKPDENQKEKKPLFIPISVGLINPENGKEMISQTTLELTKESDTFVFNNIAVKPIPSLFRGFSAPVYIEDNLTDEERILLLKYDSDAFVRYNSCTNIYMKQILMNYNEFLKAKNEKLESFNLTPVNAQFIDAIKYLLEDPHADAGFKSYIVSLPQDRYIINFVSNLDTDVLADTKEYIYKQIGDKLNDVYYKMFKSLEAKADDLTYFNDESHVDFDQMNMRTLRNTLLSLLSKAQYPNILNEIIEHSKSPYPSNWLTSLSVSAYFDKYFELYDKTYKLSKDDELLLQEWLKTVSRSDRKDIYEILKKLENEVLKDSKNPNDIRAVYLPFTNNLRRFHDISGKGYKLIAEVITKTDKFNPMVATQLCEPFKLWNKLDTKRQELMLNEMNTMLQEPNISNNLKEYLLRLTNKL
Summary of the method: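 Recombinant PfA-M1 (E. coli, Ni-NTA then size exclusion) preincubated with inhibitor (0-500 μM) 10 min in 100 mM Tris pH 8.0 at 37 °C, then H-Leu-NHMec added below Km. NHMec release read at ex 355/em 460 nm to steady-state velocity; Ki from Dixon plots of 1/V against inhibitor concentration.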

Leucine aminopeptidase = target: T2, Leucine aminopeptidase (Plasmodium falciparum 3D7, UniProt Q8IL11); assay: Inhibition of Plasmodium falciparum M17 incubated for 10 mins before H-Leu-NHMec substrate addition by fluorescence assay
T2 sequence (Q8IL11 whole entry): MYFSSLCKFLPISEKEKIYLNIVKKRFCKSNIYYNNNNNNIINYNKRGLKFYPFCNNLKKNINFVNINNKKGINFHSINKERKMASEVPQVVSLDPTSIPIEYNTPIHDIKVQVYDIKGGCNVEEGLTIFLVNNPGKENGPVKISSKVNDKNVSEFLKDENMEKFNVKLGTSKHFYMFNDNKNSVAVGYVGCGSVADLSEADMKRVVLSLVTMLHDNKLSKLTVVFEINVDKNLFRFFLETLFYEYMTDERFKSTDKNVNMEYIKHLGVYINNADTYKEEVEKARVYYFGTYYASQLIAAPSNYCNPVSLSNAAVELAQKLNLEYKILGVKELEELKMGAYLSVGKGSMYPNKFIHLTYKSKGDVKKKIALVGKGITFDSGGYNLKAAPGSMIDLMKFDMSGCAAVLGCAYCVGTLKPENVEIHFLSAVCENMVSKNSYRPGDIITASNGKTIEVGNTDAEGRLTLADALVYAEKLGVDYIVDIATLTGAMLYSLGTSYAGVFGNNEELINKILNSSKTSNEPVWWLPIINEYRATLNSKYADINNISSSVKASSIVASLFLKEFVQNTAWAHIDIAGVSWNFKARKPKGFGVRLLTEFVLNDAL
Summary of the method: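 Recombinant PfA-M17 purified from E. coli by Ni-NTA and gel filtration; 10 min inhibitor preincubation (0-500 μM) in 50 mM Tris pH 8.0, 2 mM CoCl₂, 37 °C, before H-Leu-NHMec at sub-Km level. Fluorescence (355/460 nm) followed to final steady-state velocity; Ki obtained by Dixon plot.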

HEK293 = assay: Cytotoxicity against HEK293 cells assessed as growth inhibition up to 40 uM after 72 hrs by resazurin based assay; format: cell-based; details: human, hek293, 72 h
Summary of the method: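 HEK293 in DMEM plus 10% FCS, seeded 2000 cells/well, adhered overnight, then dosed to top final 40 μM, 0.4% DMSO, 72 h at 37 °C, 5% CO₂. Medium replaced with 44 μM resazurin in serum-free DMEM, 4-6 h more, fluorescence 530/595 nm; % growth against 40 μM puromycin and 0.4% DMSO controls; IC50 by variable-slope nonlinear regression.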

Plasmodium falciparum = assay: Antimalarial activity against Plasmodium falciparum 3D7 assessed as parasite growth inhibition after 72 hrs by DAPI staining based confocal microscopy; format: functional, organism-based; details: 3D7, 72 h
Summary of the method: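 Sorbitol-synchronised 3D7 rings (2% parasitaemia, 0.3% haematocrit) in RPMI/Hepes/hypoxanthine/AlbuMAX II exposed to three-step log dilutions from 40 μM top, final 0.4% DMSO, 72 h at 37 °C, 5% CO₂. Saponin/Triton X/EDTA buffer with DAPI added, overnight RT, confocal imaging counts parasites; % growth versus 2 μM artemisinin and 0.4% DMSO controls; IC50 by variable-slope nonlinear regression.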

Structure (SMILES)	Ki (Aminopeptidase N) [µM]	Ki (Leucine aminopeptidase) [nM]	Activity (HEK293)	IC50 (Plasmodium falciparum) [nM]
Cl.NC(C(=O)NO)c1ccc(-n2cccn2)cc1 (stereo unspecified)	74.5	86000	Non-toxic	–
CC(C)(C)OC(=O)NC(C(=O)NO)c1ccc(-n2cccn2)cc1 (stereo unspecified)	0.8	30	Non-toxic	783
Nc1ccc(C(=O)NC(C(=O)NO)c2ccc(-n3cccn3)cc2)cc1 (stereo unspecified)	7.4	11	Non-toxic	228
CC(=O)NC(C(=O)NO)c1ccc(-n2cccn2)cc1 (stereo unspecified)	113	19	Non-toxic	619
O=C(NC(C(=O)NO)c1ccc(-n2cccn2)cc1)c1ccc(F)cc1 (stereo unspecified)	11.2	12	Non-toxic	703
CC(C)(C)NC(=O)NC(C(=O)NO)c1ccc(-n2cccn2)cc1 (stereo unspecified)	15.3	38	Non-toxic	597
O=C(NC(C(=O)NO)c1ccc(-n2cccn2)cc1)c1cccc(F)c1 (stereo unspecified)	4	35	Non-toxic	429
CC(C)(C)C(=O)NC(C(=O)NO)c1ccc(-n2cccn2)cc1 (stereo unspecified)	0.7	28	Non-toxic	227
CC(C)(C)OC(=O)NC(C(=O)O)c1ccc(-n2cccn2)cc1 (stereo unspecified)	> 500	464000	Non-toxic	–
O=C(NC(C(=O)NO)c1ccc(-n2cccn2)cc1)c1ccccc1F (stereo unspecified)	1.9	8	Non-toxic	351
Nc1cccc(C(=O)NC(C(=O)NO)c2ccc(-n3cccn3)cc2)c1 (stereo unspecified)	5.5	14	Non-toxic	233
CCC(=O)NC(C(=O)NO)c1ccc(-n2cccn2)cc1 (stereo unspecified)	41.3	16	Non-toxic	455
O=C(NC(C(=O)NO)c1ccc(-n2cccn2)cc1)c1ccccc1 (stereo unspecified)	23	154	Non-toxic	–
Cl.NC(C(=O)O)c1ccc(-n2cccn2)cc1 (stereo unspecified)	> 500	> 500000	Non-toxic	–
CC(C)C(=O)NC(C(=O)NO)c1ccc(-n2cccn2)cc1 (stereo unspecified)	12.3	53	Non-toxic	532
